Key:
A549 [1] = experiment: Antiproliferative activity against human A549 cells assessed as reduction in cell viability measured after 48 hrs MTT assay; format: functional, cell-based; details: A549, 48 h
How it was run: (§1)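 Cells (MDA-MB-231, MCF-7, MCF-10A, HT-29, A549) exposed to compounds for 48 h, then viability read by MTT. IC50 is the concentration giving 50% inhibition of viability. Means ± SD of three independent experiments.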

HT-29 = experiment: Antiproliferative activity against human HT-29 cells assessed as reduction in cell viability measured after 48 hrs MTT assay; format: functional, cell-based; details: HT-29, 48 h; how it was run: as §1
[2] = biological target: NAD(P)H dehydrogenase [quinone] 1 (Homo sapiens) (UniProt P15559); experiment: Substrate activity at human NQO1 assessed as amount of NADH oxidation assessed per umol NQO1
NAD(P)H dehydrogenase [quinone] 1 (Homo sapiens), sequence (P15559 whole entry): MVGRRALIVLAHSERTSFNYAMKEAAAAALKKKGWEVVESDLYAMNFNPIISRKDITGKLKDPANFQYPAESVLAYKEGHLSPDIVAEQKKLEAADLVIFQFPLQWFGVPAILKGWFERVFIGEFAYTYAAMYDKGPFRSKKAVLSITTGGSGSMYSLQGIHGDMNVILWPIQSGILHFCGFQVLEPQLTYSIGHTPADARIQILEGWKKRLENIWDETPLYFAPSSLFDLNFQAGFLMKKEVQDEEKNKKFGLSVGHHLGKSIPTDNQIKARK
How it was run: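 Quinones at 20 μM coincubated with NADH with and without human NQO1. Rate of NADH oxidation measured.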

MDA-MB-231 [3] = experiment: Antiproliferative activity against human MDA-MB-231 cells assessed as reduction in cell viability measured after 48 hrs MTT assay; format: functional, cell-based; details: MDA-MB-231, 48 h; how it was run: as §1
MCF7 = experiment: Antiproliferative activity against human MCF7 cells assessed as reduction in cell viability measured after 48 hrs MTT assay; format: functional, cell-based; details: MCF7, 48 h; how it was run: as §1
MCF-10A = experiment: Cytotoxicity against human MCF10A cells assessed as reduction in cell viability measured after 48 hrs MTT assay; format: cell-based; how it was run: as §1
A549 [4] = experiment: Induction of apoptosis in human A549 cells assessed as early apoptotic cells at 2 uM measured after 24 hrs by annexinV-FITC/propidium iodide staining based flow cytometry (reference value: 0.25 %); format: functional
A549 [5] = experiment: Induction of apoptosis in human A549 cells assessed as late apoptotic cells at 2 uM measured after 24 hrs by annexinV-FITC/propidium iodide staining based flow cytometry (reference value: 3.70 %); format: functional
A549 [6] = experiment: Induction of ROS generation in human A549 cells at 2 uM measured after 24 hrs by DCFH-DA probe based flow cytometry (reference value: 4.92 %); format: functional
A549 [7] = experiment: Induction of apoptosis in human A549 cells assessed as necrotic cells at 2 uM measured after 24 hrs by annexinV-FITC/propidium iodide staining based flow cytometry (reference value: 0.54 %); format: functional
A549 [8] = experiment: Induction of apoptosis in human A549 cells assessed as live cells at 2 uM measured after 24 hrs by annexinV-FITC/propidium iodide staining based flow cytometry (reference value: 95.5 %); format: functional
A549 [9] = experiment: Induction of apoptosis in human A549 cells assessed as live cells at 1 uM measured after 24 hrs by annexinV-FITC/propidium iodide staining based flow cytometry (reference value: 95.5 %); format: functional
A549 [10] = experiment: Induction of apoptosis in human A549 cells assessed as early apoptotic cells at 1 uM measured after 24 hrs by annexinV-FITC/propidium iodide staining based flow cytometry (reference value: 0.25 %); format: functional
A549 [11] = experiment: Potency index, ratio of BBI608 activity to test compound activity for induction of apoptosis in human A549 cells measured after 24 hrs by annexinV-FITC/propidium iodide staining based flow cytometry; format: functional
How it was run: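 A549 cells given test compound or BBI608, each at 2 μM, for 24 h, then stained with Annexin V-FITC/propidium iodide for 15 min. Apoptosis rate by flow cytometry; the ratio compares rates at the same concentration.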

MDA-MB-231 [12] = experiment: Effect on total STAT3 level in human MDA-MB-231 cells at 2 to 8 uM measured after 2 hrs by Western blot analysis; format: cell-based; details: mda-mb-231, 2 h
How it was run: (§2)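 MDA-MB-231 cells incubated for 2 h with test compound at 2, 4 or 8 μM, or with DMSO vehicle. Phospho-STAT3 and total STAT3 detected by western blot.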

A549 [13] = experiment: Induction of apoptosis in human A549 cells assessed as necrotic cells at 1 uM measured after 24 hrs by annexinV-FITC/propidium iodide staining based flow cytometry (reference value: 0.54 %); format: functional
A549 [14] = experiment: Induction of ROS generation in human A549 cells at 2 uM measured after 24 hrs by DCFH-DA probe based flow cytometry relative to BBI608; format: functional
[15] = biological target: Signal transducer and activator of transcription 3 (Homo sapiens) (UniProt P40763); experiment: Inhibition of STAT3 phosphorylation in human MDA-MB-231 cells measured after 2 hrs by Western blot analysis; format: cell-based; how it was run: as §2
Signal transducer and activator of transcription 3 (Homo sapiens), sequence (P40763 whole entry): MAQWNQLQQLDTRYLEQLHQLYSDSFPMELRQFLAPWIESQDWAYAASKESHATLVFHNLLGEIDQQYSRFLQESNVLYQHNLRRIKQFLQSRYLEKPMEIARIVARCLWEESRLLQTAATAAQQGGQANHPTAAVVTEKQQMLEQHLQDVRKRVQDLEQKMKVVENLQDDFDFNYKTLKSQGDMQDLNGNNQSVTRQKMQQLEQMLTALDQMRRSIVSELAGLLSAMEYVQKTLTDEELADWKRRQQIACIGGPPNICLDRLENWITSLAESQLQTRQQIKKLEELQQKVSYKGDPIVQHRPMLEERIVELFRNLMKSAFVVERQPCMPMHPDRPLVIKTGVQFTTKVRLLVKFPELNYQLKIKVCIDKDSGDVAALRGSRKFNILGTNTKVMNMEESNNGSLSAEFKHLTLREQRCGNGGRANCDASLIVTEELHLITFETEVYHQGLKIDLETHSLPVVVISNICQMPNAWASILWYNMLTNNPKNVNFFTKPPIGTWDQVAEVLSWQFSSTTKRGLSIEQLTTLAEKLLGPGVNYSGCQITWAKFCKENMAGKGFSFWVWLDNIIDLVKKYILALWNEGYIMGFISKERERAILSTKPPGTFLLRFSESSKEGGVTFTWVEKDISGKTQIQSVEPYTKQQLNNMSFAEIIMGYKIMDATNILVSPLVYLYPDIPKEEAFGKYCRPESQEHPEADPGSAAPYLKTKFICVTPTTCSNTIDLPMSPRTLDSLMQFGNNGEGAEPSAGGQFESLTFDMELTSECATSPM

A549 [16] = experiment: Induction of apoptosis in human A549 cells assessed as late apoptotic cells at 1 uM measured after 24 hrs by annexinV-FITC/propidium iodide staining based flow cytometry (reference value: 3.70 %); format: functional
A549 [17] = experiment: Induction of apoptosis in human A549 cells measured after 24 hrs by annexinV-FITC/propidium iodide staining based flow cytometry; format: functional, cell-based

SMILES | IC50 (A549 [1]) [µM] | IC50 (HT-29) [µM] | Activity [2] [µmol/min] | IC50 (MDA-MB-231 [3]) [µM] | IC50 (MCF7) [µM] | inhibition [15] | IC50 (MCF-10A) [µM] | Activity (A549 [4]) [%] | Activity (A549 [5]) [%] | Activity (A549 [6]) [%] | Activity (A549 [7]) [%] | Activity (A549 [8]) [%] | Activity (A549 [9]) [%] | Activity (A549 [10]) [%] | Ratio (A549 [11]) | Activity (MDA-MB-231 [12]) | Activity (A549 [13]) [%] | Ratio (A549 [14]) | Activity (A549 [16]) [%] | Activity (A549 [17])
O=C1c2ccccc2C(=O)c2c(-c3ccccc3)nsc21 | 27.5 | 18.8 | 5.59 | 10.3 | > 40 |  | 17.6 |  |  |  |  |  |  |  |  |  |  |  |  | 
CC(=O)c1cc2c(o1)C(=O)c1ccccc1C2=O [NAPABUCASIN] | 6.69 | 0.14 | 170 | 1.29 | 0.63 |  | 0.54 | 0.16 | 4.98 | 23.5 | 0.45 | 94.4 |  |  |  |  |  |  |  | 
COc1ccc(-c2nsc3c2C(=O)c2cccc(OC)c2C3=O)cc1 | > 40 | > 40 | 18 | > 40 | > 40 |  | > 40 |  |  |  |  |  |  |  |  |  |  |  |  | 
Cc1nsc2c1C(=O)c1c(O)cccc1C2=O | 1.96 | 1.62 | 122 | 1.67 | 0.92 |  | 0.92 |  |  |  |  |  |  |  |  |  |  |  |  | 
CCc1nsc2c1C(=O)c1cccnc1C2=O | 1.51 | 2.06 | 28.4 | 0.34 | 1.11 |  | 0.59 |  |  |  |  |  |  |  |  |  |  |  |  | 
CCc1nsc2c1C(=O)c1ccccc1C2=O | 0.7 | 2.92 | 122 | 2.59 | 2.34 |  | 1.13 |  |  |  |  |  |  |  |  |  |  |  |  | 
Cc1nsc2c1C(=O)c1cccc(O)c1C2=O | 1.36 | 1.41 | 122 | 2.67 | 1.58 |  | 1.37 |  |  |  |  |  |  |  |  |  |  |  |  | 
Cc1nsc2c1C(=O)c1ccccc1C2=O | 1.71 | 2.67 | 68 | 1.65 | 4.09 |  | 1.11 |  |  |  |  |  |  |  |  |  |  |  |  | 
COc1ccc(-c2nsc3c2C(=O)c2cccc(O)c2C3=O)cc1 | 4.8 | 3.88 | 38.9 | 1.46 | 1.41 |  | 1.51 |  |  |  |  |  |  |  |  |  |  |  |  | 

Further lines, with some results ahead:

IC50 (A549 [1]) [µM] | IC50 (HT-29) [µM] | Activity [2] [µmol/min] | IC50 (MDA-MB-231 [3]) [µM] | IC50 (MCF7) [µM] | inhibition [15] | SMILES | IC50 (MCF-10A) [µM] | Activity (A549 [4]) [%] | Activity (A549 [5]) [%] | Activity (A549 [6]) [%] | Activity (A549 [7]) [%] | Activity (A549 [8]) [%] | Activity (A549 [9]) [%] | Activity (A549 [10]) [%] | Ratio (A549 [11]) | Activity (MDA-MB-231 [12]) | Activity (A549 [13]) [%] | Ratio (A549 [14]) | Activity (A549 [16]) [%] | Activity (A549 [17])
> 40 | > 40 | 8.75 | > 40 | > 40 |  | COc1ccc(-c2nsc3c2C(=O)c2c(OC)cccc2C3=O)cc1 | > 40 |  |  | 7.19 |  |  |  |  |  |  |  |  |  | 
1.35 | 2.03 | 175 | 0.66 | 0.46 |  | O=C1c2cccnc2C(=O)c2c(-c3ccccc3)nsc21 | 0.17 |  |  |  |  |  |  |  |  |  |  |  |  | 
> 40 | 36.8 | 7.29 | 35.2 | 37.5 |  | COc1ccc(-c2nsc3c2C(=O)c2ccccc2C3=O)cc1 | 29.3 |  |  |  |  |  |  |  |  |  |  |  |  | 
1.38 | 1.66 | 97.2 | 2.72 | 0.71 |  | CCc1nsc2c1C(=O)c1c(O)cccc1C2=O | 3.06 |  |  |  |  |  |  |  |  |  |  |  |  | 
> 40 | 28.8 | 14.6 | 22 | 12.1 |  | COc1cccc2c1C(=O)c1snc(-c3ccccc3)c1C2=O | 24.6 |  |  |  |  |  |  |  |  |  |  |  |  | 
0.81 | 1.2 | 174 | 0.4 | 0.26 |  | O=C1c2ncccc2C(=O)c2c(-c3ccccc3)nsc21 | 0.88 |  |  |  |  |  |  |  |  |  |  |  |  | 
2.77 | 40 | 209 | 0.73 | 1.82 |  | COc1ccc(-c2nsc3c2C(=O)c2cccnc2C3=O)cc1 | 1.96 |  |  |  |  |  |  |  |  |  |  |  |  | 
1.69 | 3.03 | 180 | 0.23 | 0.64 |  | Cc1nsc2c1C(=O)c1cccnc1C2=O | 0.88 |  |  |  |  |  |  |  |  |  |  |  |  | 
1.38 | 0.91 | 91.8 | 1.53 | 0.36 |  | CCc1nsc2c1C(=O)c1ncccc1C2=O | 0.17 |  |  |  |  |  |  |  |  |  |  |  |  | 
3.28 | 1.52 | 219 | 0.26 | 0.31 | Dose-dependent effect | Cc1nsc2c1C(=O)c1ncccc1C2=O | 0.13 | 0.33 | 13.4 | 57.5 | 1.49 | 84.8 | 92.7 | 0.17 | 2.5 | Non-Toxic | 0.59 | 3 | 6.53 | Dose-dependent effect
2.83 | 3.8 | 112 | 5.81 | 3.31 |  | CCc1nsc2c1C(=O)c1cccc(O)c1C2=O | 3.02 |  |  |  |  |  |  |  |  |  |  |  |  | 

— ChEMBL document CHEMBL4622930, “Synthesis and biological evaluation of novel isothiazoloquinoline quinone analogues” (Bioorg Med Chem Lett, 2020)
